High-throughput results (PubChem)
An excerpt weighted towards active compounds, which were near 11% of everything screened.
TNAP act mid DEA = activates human TNAP at intermediate phosphate acceptor concentration. P05186. purified TNAP, CDP-star luminescence, 100 mM DEA, 30 min; hits give high values; scale: 0 levamisole-inhibited, 1 vehicle-only enzyme. activation factor at 20 µM. 64,000 tested, under 10 active;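 active = activation factor of at least 2 at 20 µM, relative to controls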
D1 mod = allosteric modulators of human D1 dopamine receptor; P21728; HEK293 D1, CRE-luciferase, dopamine EC30 potentiation; actives deviate in either direction; B-score at 10 µM; hit rate 5.9% among 58,000;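 active = luminescence count or its row- and column-corrected plate score outside the 99.7% band of the plate's sample wells, on either side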
M1 agonist = agonists of M1 muscarinic receptor; CHO-M1 cells, Fluo-4 calcium fluorescence, agonist mode; hits give high values; B-score at 10 µM; hit rate 3% among 64,000;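 active = fluorescence rise, raw or as B-score row- and column-corrected plate score, outside the 99.7% band of its plate's samples, either direction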
S1P1 ag-PAM = agonists and agonism potentiators of human S1P1 receptor; P21453; S1P1 CRE-bla cells, forskolin, beta-lactamase FRET, potentiator mode; S1P1 agonist co-added at EC20, 2 nM; 100% = saturating reference agonist, 0% = basal; activation, % at 9.5 µM; hit rate 0.57% among 56,000; AID 449;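 active = activation above a cutoff set at the mean activation of all tested compounds plus 3 SD, cut at about 54% in these data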;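 also: forskolin at 4 µM as EC80 and the EC20 agonist is SEW2871; 100% = SEW2871 at its EC100 plus forskolin at EC80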
M1 antag = blocks the rat M1 muscarinic receptor response to acetylcholine | P08482 | CHO-M1 cells, Fluo-4 calcium, ACh EC80 antagonist mode; hits give low values | B-score at 10 µM | hit rate 3.4% among 64,000 | AID 628;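 active = calcium fluorescence response, raw or row-and-column corrected B-score, differing from the plate sample mean either way at a set confidence level, mostly lower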
S1P3 agonist = S1P3 (human) receptor agonism. Q99500. hit rate 0.1% among 60,000. S1P3 NFAT-BLA reporter cells, FRET ratio; relative to 1 µM S1P, basal subtracted. AID 373. activation, % at 4.5 µM;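 active = activation above the screen-wide mean plus 3 SD, cut at about 4.5% in these data, passing the limit was not always enough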
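Assay system: stable CHO line with human S1P3, Gα16, NFAT-BLA reporter; Detection: FRET β-lactamase substrate fluorescence, excitation 405 nm, 460/535 nm emission ratio, background-subtracted; Read-out: percent activation versus median 1 µM S1P response, basal-subtracted, per plate; Incubation: cells plated overnight, compound 4 h 37 °C, substrate 2 h RT.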
M1 agonist conf = rat M1 muscarinic agonism, confirmation. shares compounds with M1 agonist. CHO-M1 cells, Fluo-4 calcium fluorescence, agonist mode; actives lie on both sides. fluorescence change (max-min) at 10 µM. hit rate 19% among 1,700. AID 1488;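 active = fluorescence change differs from the solvent-only DMSO control mean at a set confidence level in both duplicate runs; inconclusive = differs from solvent-only control mean in just one of two runs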;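 also: an EC20 dose of acetylcholine follows compound addition during the same imaging run; raw fluorescence intensity difference in instrument units with no normalization to controls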
M4 agonist ctr = activates rat M4 receptor in counter-screen for M1 agonists; shares compounds with M1 agonist; CHO M4/Gqi5 cells, Fluo-4 calcium fluorescence, agonist mode; actives lie on both sides; fluorescence change (max-min) at 10 µM; hit rate 9% among 1,700; AID 1741;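 active = fluorescence change differing from the plate's solvent-only control wells at 99.7% confidence in both duplicates, whether higher or lower; inconclusive = differs from solvent controls in only one of two duplicates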
Target sequence (P08485 whole entry, looked up): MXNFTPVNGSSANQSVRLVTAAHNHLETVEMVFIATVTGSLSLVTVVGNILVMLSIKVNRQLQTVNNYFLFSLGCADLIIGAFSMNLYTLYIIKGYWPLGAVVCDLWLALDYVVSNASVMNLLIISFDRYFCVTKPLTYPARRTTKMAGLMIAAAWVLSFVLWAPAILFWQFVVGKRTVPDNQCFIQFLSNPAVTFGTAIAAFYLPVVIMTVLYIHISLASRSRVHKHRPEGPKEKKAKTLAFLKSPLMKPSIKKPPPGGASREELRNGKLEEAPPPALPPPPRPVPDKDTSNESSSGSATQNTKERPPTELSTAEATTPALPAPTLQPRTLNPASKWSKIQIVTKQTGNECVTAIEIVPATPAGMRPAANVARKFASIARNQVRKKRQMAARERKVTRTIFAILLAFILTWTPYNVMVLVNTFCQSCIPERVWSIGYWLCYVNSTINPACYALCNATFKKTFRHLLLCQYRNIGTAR
Numbers without * were called inactive; ? = inconclusive; nt = no result shown.

SMILES | TNAP act mid DEA | D1 mod | M1 agonist | S1P1 ag-PAM | M1 antag | S1P3 agonist | M1 agonist conf | M4 agonist ctr
CCOC(=O)c1ccc(Nc2nnc(C(C)(C)C)c(=O)[nH]2)cc1 | 0.9 | 0.0838 | 3.54* | nt | -0.415 | nt | -16.6 | -1.08
CCOc1ccc(-c2nnc3sc(COc4ccc(C)cc4)nn23)cc1 | 0.9 | -0.735 | 0.301 | -33.8 | 0.00244 | 0.2 | nt | nt
CCN(CC)S(=O)(=O)c1cccc(-c2nnc(SCCOc3ccccc3C)o2)c1 | 0.9 | nt | 5.56* | 7.8 | -1.21 | -0.8 | 18.2 | ?
COc1ccc(CCNc2oc(Cc3cccc4ccccc34)nc2C#N)cc1OC | 0.9 | 0.178 | -0.00282 | 8.3 | 0.285 | -2.1 | nt | nt
CCCC(=O)Nc1c2c(nn1-c1ccc(C)cc1C)CSC2 | 0.9 | -0.0515 | 0.124 | -31.4 | 0.176 | 0.4 | nt | nt
Cc1ccsc1-c1nc(CSCC(=O)N2CCN(c3ccccc3)CC2)c(C)o1 | 0.9 | 0.0431 | 5.01* | 44.8 | -2.48* | -0.1 | -38.6* | ?
CCSc1nnc(-c2ccc(Cl)cc2Cl)o1 | 0.9 | 0.39 | 0.0702 | nt | 1.97* | 0.1 | nt | nt
COc1ccc(-c2onc3ccc(Cl)cc23)cc1OC | 0.9 | 12.8* | 1.74 | nt | 0.265 | -0.9 | nt | nt
Cc1nn(-c2ccccc2)c(N2CCCC2)c1/C=N/n1cnc2scc(-c3ccccc3)c2c1=O | 0.9 | -0.112 | 9.13* | 12.2 | -2.44* | -1.0 | 5.57 | -14.6
O=C(NCCCCNC(=O)c1cccnc1)c1cccnc1 | 0.9 | -0.0453 | 0.873 | 5.4 | -0.0573 | 0.0 | nt | nt
Cc1cc(C)nc(N2CCC(CNC(=O)CCc3ccccc3)CC2)n1 | 0.9 | 0.87 | -0.742 | 12.8 | 0.00181 | 0.1 | nt | nt
COc1ccc(N2C(=O)CCC(C(=O)N3CCCCC3)C2c2ccc(F)cc2)cc1 (stereo not given) | 0.9 | 0.825 | -0.301 | 2.6 | -0.424 | -0.5 | nt | nt
CCN1CCN(CCC(=O)Nc2ccccc2OC)CC1 | 0.9 | -0.546 | 0.429 | 16.7 | 0.665 | 0.9 | nt | nt
COc1ccc2c(c1)[nH]c1c(=O)n(CCN3CCCC3)cnc12 | 0.9 | -0.861 | 2.19* | -10.9 | 0.144 | 0.0 | ? | -44
CC(=O)N1CCC(=O)N(C(C)C)c2ccccc21 | 1 | -0.474 | -0.128 | 4.8 | -0.303 | -0.3 | nt | nt
CCn1c(SCCC#N)nnc1-c1ccncc1 | 0.9 | 0.369 | -0.463 | -54.2 | -0.821 | 0.3 | nt | nt
COc1ccc(-c2csc(N(CCCN(C)C)C(=O)c3cccs3)n2)cc1 | 0.9 | -0.419 | 27* | -6.8 | -9.51* | 0.6 | 10.9 | -36.6
CC(=O)Nc1cccc(NC(=O)c2oc3ccccc3c2C)c1 | 0.9 | -1.28 | 2.3* | -2.4 | -0.294 | 0.1 | -15.6 | -15.1
C=CCNS(=O)(=O)c1nc(C)c(Cl)c(C)c1C#N | 1 | 0.743 | nt | 2.1 | nt | -1.3 | nt | nt
O=C(CSc1nnc2sc3ccccc3n12)c1ccco1 | 0.9 | 0.508 | -0.0371 | 19.2 | 1.02 | -0.7 | nt | nt
C=CCOC(=O)C1=C(C)NC(=O)NC1c1cn(-c2ccccc2)nc1-c1cccs1 (stereo not given) | 0.9 | 2.09 | -0.221 | -22.7 | -1.5 | 0.5 | nt | nt
CCOc1ccccc1N(CC(=O)N1CCOCC1)S(=O)(=O)c1ccc(SC)cc1 | 1 | 1.9 | 0.358 | -1.0 | -0.431 | 1.8 | nt | nt
O=C1CCC(=O)N1CNc1ccc(Oc2ccccc2)cc1 | 1 | 0.0277 | -3.23* | 17.8 | 0.479 | -0.7 | ? | -51.7
Cc1ccc(NC(=O)CSc2nnc(Cn3c(=O)sc4ccccc43)n2C)cc1Cl | 0.9 | -2.9 | -0.438 | 3.8 | -1.34 | -0.3 | nt | nt
CC(=O)c1cccc(N(C(=O)c2ccco2)C(C(=O)NC2CCCC2)c2ccncc2)c1 (stereo not given) | 1 | 0.922 | 0.205 | -34.5 | 0.072 | 0.4 | nt | nt
SMILES | TNAP act mid DEA | D1 mod | M1 agonist | S1P1 ag-PAM | M1 antag | S1P3 agonist | M1 agonist conf | M4 agonist ctr
COc1ccc(OC)c(-n2c(SCC(=O)Nc3cc(C)on3)nnc2-c2c[nH]c3ccccc23)c1 | 1 | -0.568 | 0.122 | 9.4 | 0.616 | -1.3 | nt | nt
Cn1c(=O)n(C)c2cc(S(=O)(=O)NCCc3ccccc3)ccc21 | 0.9 | -0.418 | -3.04* | 4.5 | -0.246 | 0.4 | -15.7 | ?
Cc1noc(C(=O)Nc2sc3c(c2C#N)CCC3)c1Cl | 0.9 | -0.588 | -3.6* | -5.3 | -0.678 | 0.8 | 2.95 | -19.6
CCN(C(=O)c1cnc(N2CCN(c3ncccn3)CC2)c2ccccc12)c1cccc(Cl)c1 | 0.9 | -1.38 | 3.32* | -17.8 | -0.784 | -0.8 | -19.3 | ?
O=C(O)c1ccccc1C1=Nc2ccc(O)cc2Oc2cc(O)ccc21 | 0.8 | -0.748 | 31.6* | -16.5 | 0.376 | -1.2 | 418* | 403*
COc1ccc(CCN2C(=O)CC(C(N)=O)SC2=Nc2ccccc2)cc1OC (stereo not given) | 0.9 | -0.132 | 0.849 | -15.4 | 0.656 | -0.1 | nt | nt
COCCn1c(=S)[nH]c2ccc(N(C)C)cc2c1=O | 0.9 | -0.0785 | 6.26* | 4.8 | -0.178 | 0.4 | 34.3 | -6.23
O=C1CC(=O)N(Cc2ccco2)C(=O)N1 | 0.9 | -0.0779 | 3.01* | nt | 0.409 | 0.6 | ? | -58.3
COc1cc(Nc2cc(C)nc3ncnn23)cc(OC)c1 | 1 | 0.0177 | 1.38 | -12.8 | -0.799 | 1.1 | nt | nt
O=[n+]1c2c(n([O-])c3cc(F)c(N4CCCC4)cc31)CCC2 | 0.8 | 0.228 | 91.8* | -20.3 | 0.514 | -1.2 | 632* | 549*
CC(C)NC(=O)c1cnc(N2CCN(c3ccccn3)CC2)c2ccccc12 | 1 | -0.724 | 5.84* | -14.5 | 0.0946 | -0.7 | -18.4 | -28.6
Cc1ccc(N2CCCn3c2nc2c3c(=O)n(CC(=O)OCc3ccccc3)c(=O)n2C)cc1C | 0.9 | -1.38 | -0.367 | -4.5 | -0.225 | -0.3 | nt | nt
CN(C)/C=c1\sc2c(C#N)cc(C(=O)c3ccc(Br)cc3)n2c1=O | 0.9 | 1.18 | 75.2* | nt | 0.228 | nt | 278* | 714*
CC(C)Cn1c2nc3ccccc3nc2c2c(=O)n(CCN3CCOCC3)cnc21 | 1 | 4.79* | -1.13 | -0.3 | -0.0478 | -0.5 | nt | nt
COc1ccc2[nH]c(=O)c(CN(CC3CCCO3)C(=O)Nc3ccc(F)cc3)cc2c1 (stereo not given) | 0.9 | -0.215 | 11.2* | -0.9 | -4.29* | -0.8 | -1.02 | -20.7
